In ChEMBL document CHEMBL2062455, “Daphmacromines A-J, alkaloids from Daphniphyllum macropodum” (J Nat Prod, 2012):

Assays:
[1] = Toxicity in brine shrimp assessed as mortality at […] after 24 hrs by microscopic analysis; type: organism-based; conditions: artemia salina, in vivo; read-out: Activity
How it was run: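 Artemia salina eggs hatched in artificial seawater for 48 h at 28 °C to give nauplii. Compounds dissolved in DMSO, then diluted in artificial seawater to 100, 50 and 10 mg/L and tested in triplicate, with DMSO control wells. 15−25 nauplii per well, covered plate, 28 °C, 24 h. Nonmotile nauplii were scored as dead under the microscope.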

HL-60 = assay: Cytotoxicity against human HL60 cells after 48 hrs by MTT assay; type: functional, cell-based; conditions: HL-60, 48 h
How it was run: (§1)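 Cells kept in DMEM or RPMI-1640 with 10% FBS at 37 °C, 5% CO2. Initial density 5 × 10^3 to 1 × 10^4 cells/mL. Adherent cells attached 12 h before dosing; suspension cells seeded just before dosing. Compounds at 40 μM, triplicate, 48 h, cisplatin and paclitaxel as positive controls. MTT then 4 h at 37 °C, SDS lysis, OD 595 nm. IC50 by Reed–Muench method.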

SMMC-7721 = assay: Cytotoxicity against human SMMC7721 cells after 48 hrs by MTT assay; type: functional, cell-based; conditions: SMMC-7721, 48 h; how it was run: as §1
A549 = assay: Cytotoxicity against human A549 cells after 48 hrs by MTT assay; type: functional, cell-based; conditions: A549, 48 h; how it was run: as §1
MCF7 = assay: Cytotoxicity against human MCF7 cells after 48 hrs by MTT assay; type: functional, cell-based; conditions: MCF7, 48 h; how it was run: as §1
SW480 = assay: Cytotoxicity against human SW480 cells after 48 hrs by MTT assay; type: functional, cell-based; conditions: SW480, 48 h; how it was run: as §1

Compound: COC(=O)[C@@H]1C[C@@]23C(=O)N4C[C@@H](CCC5=C2[C@@H]1CC5)[C@]3(CO)/C=C\C(=O)[C@H](C)C4
- mortality at 24 h [1]: 38.3%
- IC50 (HL-60): > 40 µM
- IC50 (SMMC-7721): > 40 µM
- IC50 (A549): > 40 µM
- IC50 (MCF7): > 40 µM
- IC50 (SW480): > 40 µM

Compound: COC(=O)[C@@H]1C[C@@]23C4=C(CC[C@@H]5CN6C[C@@H](C)[C@@H](C=C[C@@]52C=O)[C@]63O)CC[C@@H]41 [DAPHHIMALENINE B]
- mortality at 24 h [1]: 64.9%
- IC50 (HL-60): > 40 µM
- IC50 (SMMC-7721): > 40 µM
- IC50 (A549): > 40 µM
- IC50 (MCF7): > 40 µM
- IC50 (SW480): > 40 µM

Compound: CCOC(=O)[C@@H]1C[C@@]23CN(C)C[C@@H](CCC4=C2[C@@H]1CC4=O)C31CC[C@](CC)(OC)OC1 (stereo partly specified) [DAPHMACROMINE A]
- mortality at 24 h [1]: 41%
- IC50 (HL-60): > 40 µM
- IC50 (SMMC-7721): > 40 µM
- IC50 (A549): > 40 µM
- IC50 (MCF7): > 40 µM
- IC50 (SW480): > 40 µM

Compound: CCOC(=O)[C@@H]1C[C@@]23CN(C)C[C@@H](CCC4=C2[C@H]1CC4=O)C31CC[C@](CC)(OC)OC1 (stereo partly specified) [DAPHMACROMINE B]
- mortality at 24 h [1]: 49.9%
- IC50 (HL-60): > 40 µM
- IC50 (SMMC-7721): > 40 µM
- IC50 (A549): > 40 µM
- IC50 (MCF7): > 40 µM
- IC50 (SW480): > 40 µM

Compound: CCO[C@@]1(CC)CCC2(CO1)[C@@H]1CCC3=C4[C@H](CC3=O)[C@H](C(=O)OC)C[C@@]42CN(C)C1 (stereo partly specified) [DAPHMACROMINE C]
- mortality at 24 h [1]: 50.9%
- IC50 (HL-60): > 40 µM
- IC50 (SMMC-7721): > 40 µM
- IC50 (A549): > 40 µM
- IC50 (MCF7): > 40 µM
- IC50 (SW480): > 40 µM

Compound: CCO[C@@]1(CC)CCC2(CO1)[C@@H]1CCC3=C4[C@@H](CC3=O)[C@H](C(=O)OC)C[C@@]42CN(C)C1 (stereo partly specified) [DAPHMACROMINE D]
- mortality at 24 h [1]: 53.8%
- IC50 (HL-60): > 40 µM
- IC50 (SMMC-7721): > 40 µM
- IC50 (A549): > 40 µM
- IC50 (MCF7): > 40 µM
- IC50 (SW480): > 40 µM

Compound: CC[C@]1(OC)CCC2(CO1)[C@@H]1CCC3=C4[C@H](CC3=O)[C@H](C(=O)OC)C[C@@]42CN(C)C1 (stereo partly specified) [DAPHMACROMINE E]
- mortality at 24 h [1]: 70.9%
- IC50 (HL-60): > 40 µM
- IC50 (SMMC-7721): > 40 µM
- IC50 (A549): > 40 µM
- IC50 (MCF7): > 40 µM
- IC50 (SW480): > 40 µM

Compound: CC[C@@]1(OC)CCC2(CO1)[C@@H]1CCC3=C4[C@H](CC3=O)[C@H](C(=O)OC)C[C@@]42CN(C)C1 (stereo partly specified) [DAPHMACROMINE F]
- mortality at 24 h [1]: 45%
- IC50 (HL-60): > 40 µM
- IC50 (SMMC-7721): > 40 µM
- IC50 (A549): > 40 µM
- IC50 (MCF7): > 40 µM
- IC50 (SW480): > 40 µM

Compound: CC[C@]1(OC)CCC2(CO1)[C@@H]1CCC3=C4[C@@H](CC3=O)[C@H](C(=O)OC)C[C@@]42CN(C)C1 (stereo partly specified) [DAPHMACROMINE G]
- mortality at 24 h [1]: 67.7%
- IC50 (HL-60): > 40 µM
- IC50 (SMMC-7721): > 40 µM
- IC50 (A549): > 40 µM
- IC50 (MCF7): > 40 µM
- IC50 (SW480): > 40 µM

Compound: COC(=O)[C@@H]1C[C@@]23CN(C)C[C@@H](CCC4=C2[C@H]1CC4=O)C31CC[C@@](O)(C(C)C)OC1 (stereo partly specified) [DAPHMACROMINE H]
- IC50 (HL-60): > 40 µM
- IC50 (SMMC-7721): > 40 µM
- IC50 (A549): > 40 µM
- IC50 (MCF7): > 40 µM
- IC50 (SW480): > 40 µM

Compound: CCC1=CCC2(CO1)[C@@H]1CCC3=C4[C@H](CC3=O)[C@H](C(=O)OC)C[C@@]42CN(C)C1 (stereo partly specified) [DAPHMACROMINE I]
- mortality at 24 h [1]: 64.6%
- IC50 (HL-60): > 40 µM
- IC50 (SMMC-7721): > 40 µM
- IC50 (A549): > 40 µM
- IC50 (MCF7): > 40 µM
- IC50 (SW480): > 40 µM

Compound: COC(=O)[C@@H]1C[C@@]23CN(C)C[C@@H](CCC4=C2[C@@H]1CC4=O)C31CC=C(C(C)C)OC1 (stereo partly specified) [DAPHMACROMINE J]
- mortality at 24 h [1]: 55.2%
- IC50 (HL-60): > 40 µM
- IC50 (SMMC-7721): > 40 µM
- IC50 (A549): > 40 µM
- IC50 (MCF7): > 40 µM
- IC50 (SW480): > 40 µM

Compound: COC(=O)[C@@H]1C[C@@]23C4=C(CC[C@@H]5CN6C[C@@H](C)[C@@H](C[C@@H](O)[C@@]52CO)[C@]63O)CC[C@@H]41 [DAPHNEZOMINE K]
- mortality at 24 h [1]: 0%
- IC50 (HL-60): > 40 µM
- IC50 (SMMC-7721): > 40 µM
- IC50 (A549): > 40 µM
- IC50 (MCF7): > 40 µM
- IC50 (SW480): > 40 µM

Compound: COC(=O)[C@@H]1C[C@]23C4=NC[C@@H](C)[C@]45C[C@@H](OC(C)=O)[C@@]2(COC(C)=O)[C@H](CCC2=C3[C@@H]1CC2)[C@H]5O [DAPHTENIDINE C]
- mortality at 24 h [1]: 31.8%
- IC50 (HL-60): > 40 µM
- IC50 (SMMC-7721): > 40 µM
- IC50 (A549): > 40 µM
- IC50 (MCF7): > 40 µM
- IC50 (SW480): > 40 µM

Compound: COC(=O)[C@@H]1C[C@@]23C4=C(CC[C@@H]5CN6C[C@@H](C)[C@@H](C[C@@H](OC(C)=O)[C@@]52COC(C)=O)C63)CC[C@@H]41 [DEOXYYUZURIMINE]
- mortality at 24 h [1]: 81.8%
- IC50 (HL-60): > 40 µM
- IC50 (SMMC-7721): > 40 µM
- IC50 (A549): > 40 µM
- IC50 (MCF7): > 40 µM
- IC50 (SW480): > 40 µM

Compound: COC(=O)[C@@H]1C[C@@]23C4=C(CC[C@@H]5CN6C[C@H](C)[C@@](O)(C=C[C@@]52C=O)[C@]63O)CC[C@@H]41 [YUZURIMINE C]
- mortality at 24 h [1]: 80.6%
- IC50 (HL-60): > 40 µM
- IC50 (SMMC-7721): > 40 µM
- IC50 (A549): > 40 µM
- IC50 (MCF7): > 40 µM
- IC50 (SW480): > 40 µM

Compound: COC(=O)[C@@H]1C[C@@]23C4=C(CC[C@@H]5CN6C[C@@H](C)[C@@H](C[C@@H](OC(C)=O)[C@@]52COC(C)=O)[C@]63O)CC[C@@H]41 [YUZURIMINE]
- mortality at 24 h [1]: 70.8%
- IC50 (HL-60): > 40 µM
- IC50 (SMMC-7721): > 40 µM
- IC50 (A549): > 40 µM
- IC50 (MCF7): > 40 µM
- IC50 (SW480): > 40 µM
